pCIP destab: p/CIP protein destabilization. Q05BA5. F442A p/CIP-EGFP cells, EGFP fluorescence, 16 h. decrease of EGFP signal, % at 10 µM. actives 0.01% (n = 290,000);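 active means EGFP signal decrease of at least 30% at 10 µM or well 3 SD below plate mean, unless failing retest; inactive means the rest, including hits failing retest or dose response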
IMP-1 inh-1: blocks Pseudomonas aeruginosa IMP-1 metallo-beta-lactamase | purified IMP-1, nitrocefin hydrolysis, epi-absorbance fluorescence | inhibition, % at 5.6 µM | actives 0.45% (n = 290,000) | AID 1556;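 active means inhibition above the mean plus 3 SD of all compounds in the same screening run, cut at about 4.5% in these data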;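 further: 0% = IMP-1 with DMSO and 100% = DMSO wells lacking enzyme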
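assay system = purified recombinant IMP-1 metallo-beta-lactamase enzyme | schedule = 15 min preincubation plus 25 min reaction at 25 °C | signal = Epi-absorbance fluorescence, 480 nm excitation, 530 nm emission | read-out basis = percent inhibition from optical density relative to buffer-blank wells | controls = IMP-1 with DMSO as 0%, enzyme-free DMSO as 100%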
SUMO HTRF inh: SUMOylation inhibition; HTRF SUMOylation assay, SAE1/SAE2 + UBC9, in vitro; inhibition, % at 35 µM; actives 0.36% (n = 290,000); P63279; in the data active means inhibition above about 50%, passing the limit was not always enough
Target sequence (P63279 whole entry, looked up): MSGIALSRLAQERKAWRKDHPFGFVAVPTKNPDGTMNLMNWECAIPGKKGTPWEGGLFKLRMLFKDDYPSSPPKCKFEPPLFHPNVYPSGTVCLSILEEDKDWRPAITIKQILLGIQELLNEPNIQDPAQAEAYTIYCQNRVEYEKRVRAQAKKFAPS
Fh CTSL1 inh: cathepsin L1 inhibition, PFM18AAP counter-screen; recombinant F. hepatica cathepsin L1, Z-Leu-Arg-MCA fluorescence; inhibition, % at 5.96 µM; actives 0.49% (n = 300,000); AID 1906;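 active means inhibition above the mean of all tested compounds plus 3 SD, set per screening campaign, cut at about 17% in these data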;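 further: 0% = plate median of test compound wells and 100% = 1 µM Z-Phe-Ala-diazomethylketone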
VIM-2 inhibitor: inhibitors of Pseudomonas aeruginosa VIM-2 metallo-beta-lactamase. inhibition, % at 5.6 µM. actives 0.89% (n = 290,000). purified VIM-2, nitrocefin hydrolysis, epi-absorbance fluorescence. AID 1527;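 active means inhibition above the mean of all tested compounds plus 3 SD, cutoff set per screening run, cut at about 7.5% in these data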;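 further: red hydrolysis product quenches plate fluorescence so inhibitors raise well fluorescence; 0% = enzyme with DMSO and 100% = DMSO without enzyme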
T cell modulator: T cell immune modulation candidate. 2C CD8+ T cell-vesicle binding, flow cytometry; stronger effect = lower value. response (vesicle binding), % at 7 µM. actives 0.068% (n = 330,000). AID 2052;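 active means response, share of CD8 T cells binding vesicles, and their 90th percentile fluorescence all below set limits, cut at about 80% in these data, passing the limit was not always enough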;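 further: values below 100% mean blocked vesicle binding to the CD8+ T cells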
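material = purified 2C TCR transgenic mouse naive CD8+ T cells | controls = Unloaded micro-vesicles (low), QL9 vesicles with 0.7% DMSO (high) | detection = cytometric PE anti-B7-1 and Alexa647 anti-CD8 signals after 1% paraformaldehyde fixation | incubation = binding step 1.5 h, 37 °C, antibody labelling 20 min, ice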
IMP-1 inh-2: IMP-1 inhibition, counter-screen for VIM-2 inhibitors; AID 1856; 1,300 tested, under 10 active; shares compounds with VIM-2 inhibitor; inhibition, % at 5.6 µM; purified IMP-1, nitrocefin hydrolysis, epi-absorbance fluorescence; call rule not given here;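 further: 0% = enzyme with vehicle and 100% = vehicle without enzyme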
VIM-2 FRET ctr: inhibits VIM-2 in FRET assay to exclude epi-absorbance artifacts; shares compounds with VIM-2 inhibitor; purified VIM-2, CCF2 FRET substrate hydrolysis; inhibition, % at 5.6 µM; actives 23% (n = 1,300);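 active means inhibition above the mean of all tested compounds plus 3 SD, cut at about 19% in these data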;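 further: 0% = VIM-2 plus DMSO and 100% = no enzyme wells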
TEM-1 inh: blocks E. coli TEM-1 beta-lactamase in VIM-2 selectivity screen. shares compounds with VIM-2 inhibitor. Purified TEM-1, nitrocefin hydrolysis, epi-absorbance fluorescence. inhibition, % at 5.6 µM. actives 3% (n = 1,300);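 active means inhibition above that campaign's mean inhibition plus 3 SD, cut at about 0.46% in these data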;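 further: 0% = TEM-1 with DMSO and 100% = TEM-1 with 100 µM potassium clavulanate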
Target sequence (P62593 whole entry, looked up): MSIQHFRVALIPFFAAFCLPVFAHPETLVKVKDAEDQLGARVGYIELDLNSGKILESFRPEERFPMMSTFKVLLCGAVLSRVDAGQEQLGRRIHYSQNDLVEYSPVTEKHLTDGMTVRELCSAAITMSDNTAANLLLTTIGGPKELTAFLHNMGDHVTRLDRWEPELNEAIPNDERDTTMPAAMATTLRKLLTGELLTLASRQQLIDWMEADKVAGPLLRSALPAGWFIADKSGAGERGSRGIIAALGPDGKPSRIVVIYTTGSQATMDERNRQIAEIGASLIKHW
VIM-2 inh conf: confirmation of P. aeruginosa VIM-2 metallo-beta-lactamase inhibitors. shares compounds with VIM-2 inhibitor. purified VIM-2, nitrocefin hydrolysis, epi-absorbance. inhibition, % at 5.6 µM. actives 96% (n = 1,300);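 active means inhibition of the VIM-2 beta-lactamase enzyme above about 11% from the earlier first-round screen, limit read from the data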;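 further: 0% = VIM-2 with DMSO and 100% = buffer wells without enzyme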
An asterisk follows results filed as active; i = inactive; x = no result shown. Only some compounds are listed: those with a hit (about 1.9% of all), similar ones and a draw of the others.

SMILES | pCIP destab | IMP-1 inh-1 | SUMO HTRF inh | Fh CTSL1 inh | VIM-2 inhibitor | T cell modulator | IMP-1 inh-2 | VIM-2 FRET ctr | TEM-1 inh | VIM-2 inh conf
CSc1nc(NCC(C)O)c2c3c(sc2n1)CN(C)CC3 (stereo not given) | -11.8 | -2.5 | 8.5 | 2.6 | 4.8 | 195.2 | x | x | x | x
Cc1cccc(-c2cc3nc(C)c(C)c(NCCCn4ccnc4)n3n2)c1 | 4.1 | -1.2 | 22.4 | 2.6 | 34.9* | 287.7 | -3.4 | -27.5 | -7.4 | 49.2*
CCOc1ccc(NS(=O)(=O)c2ccc(C(=O)NCC(c3ccco3)N3CCCC3)cc2)cc1 (stereo not given) | x | x | x | x | x | 221.7 | x | x | x | x
O=C(Nc1ccc(N2CCCC2=O)cc1)c1cccc(F)c1 | -1.8 | -1.1 | 27.6 | -1.0 | 0.4 | 110.3 | x | x | x | x
CCc1c(C)c(C#N)c2nc3ccccc3n2c1NCCN(C)C | -9.4 | -3.5 | 6.6 | -0.5 | 5.8 | 494.4 | x | x | x | x
O=C1c2ccccc2-c2nc3ccccc3cc21 | -6.4 | -4.1 | 14.8 | 2.5 | 12.3* | x | -3.9 | 0.4 | -11.2 | 17.4*
O=C1c2ccccc2C(=O)N1c1cccc2cccnc12 | -23.9 | -3.5 | 73.6* | -2.2 | 14.1* | 228.3 | -2.6 | -1.0 | -3.3 | 3.4
CC(C)CCn1c(=O)c2sccc2n2c(CCCC(=O)N3CCC(N4CCCCC4)CC3)nnc12 | -13.4 | -2.8 | 17.5 | 3.2 | 12.9* | i | -2.5 | 2.3 | -1.8 | 16.9*
COc1ccc(Cn2c(=O)[nH]c3cc(C(=O)Nc4ccc(N5CCN(C)CC5)cc4)ccc32)cc1 | -18.2 | -1.9 | 8.8 | -2.9 | 15.7* | 96.1 | -1.6 | -5.4 | -4.6 | 42.1*
CN(C)S(=O)(=O)c1cccc(NC(=S)N/N=C/c2cccc(O)c2)c1 | 8.7 | -1.6 | 15.7 | 0.8 | 18.1* | 186.5 | -2.7 | 16.1 | -7.5 | 14.1*
O=C1Nc2cc(C(=O)NCCCN3CCCC3)ccc2S/C1=C\c1ccccc1 | 3.0 | -0.2 | 22.3 | 5.0 | 13.8* | 407.2 | -2.0 | 32.1* | -6.2 | 23.2*
CN(C)CCNC(=O)c1cc2c(=O)n(C)c3ccccc3c2n1C | 4.5 | -3.4 | 15.8 | -1.4 | 17.4* | 40.4 | -2.1 | 4.0 | -6.5 | 28.0*
CCCCN(CC)CCNC(=O)c1cc2c(C)nc3ccccc3c2o1 | -1.8 | -1.6 | 8.8 | -1.1 | 14.1* | 214.0 | -4.3 | 1.1 | -7.3 | 17.0*
CC(Oc1ccccc1)C(=O)Nc1nnc(C2CCCCC2)s1 (stereo not given) | 2.9 | -2.1 | 6.6 | -3.0 | -3.5 | 184.2 | x | x | x | x
Cc1ccc2oc(=O)c3cc(C(=O)NCCCN4CCCC(C)C4)sc3c2c1 (stereo not given) | -6.8 | -3.4 | 16.3 | 4.0 | 10.7* | 712.4 | x | x | x | x
Cc1cccc(C(=O)NC(=S)Nc2ccc(S(=O)(=O)N3CCN(C)CC3)cc2)c1 | -3.4 | -3.2 | 11.1 | 0.1 | 38.2* | 309.2 | -2.0 | 2.7 | -9.2 | 68.7*
N#CC(c1nc2ccccc2nc1N1CCCC1)S(=O)(=O)c1ccccc1 (stereo not given) | -21.3 | -1.5 | 99.2 | -0.2 | -3.4 | 90.6 | x | x | x | x
Cc1ccc(C(=O)Nc2ccc(N3CCN(C)CC3)cc2)cc1C | 3.2 | -2.1 | -17.8 | -9.6 | 15.7* | 221.9 | -3.2 | 1.4 | -6.4 | 28.6*

Screens deposited in PubChem by several laboratories.
